Laboratory results as given in ChEMBL document CHEMBL3098010, “Synthesis and biological evaluation of 3-hydroxymethyl-5-(1H-1,2,3-triazol) isoxazolidines” (Bioorg Med Chem, 2013).
Calls of active or inactive are those of the source. The rule behind the calls is not given here.

Key:
[1] = test system: 8305C; assay: Induction of apoptosis in human 8305C cells assessed as caspase-3 positive cells at 5 uM after 24 hrs by immunohistochemical analysis; type: functional, cell-based
Summary of the method: (§1)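 Cells on chamber slides are treated 24 h with 5 µM compound, then fixed in 4% paraformaldehyde for 20 min. Unspecific sites are blocked with 1% NGS for 1 h, then cells are incubated overnight at 37 °C with mouse anti-caspase-3 (1:200) and a TRITC anti-mouse secondary. Caspase-3-positive cells are counted by fluorescence microscopy in four fields per coverslip across four experiments.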

[2] = test system: FTC-133; assay: Cytotoxicity against human FTC-133 cells after 24 hrs by MTT assay; type: functional, cell-based; details: FTC-133, 24 h
Summary of the method: (§2)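 FTC-133 (DMEM, 2 mM GlutaMAX, 10% FBS) and 8305C (MEM, 2 mM GlutaMAX, 10% FBS, 1% non-essential amino acids) cells are exposed to compound at 0.5–20 µM for 24 h at 37 °C, 5% CO2. MTT is added (20 µL of 0.5% in PBS, pH 7.4) for 1 h, then dissolved in DMSO and read at 570 nm. IC50 is taken graphically from dose–effect curves. Mean of four independent experiments in triplicate.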

[3] = test system: FTC-133; assay: Induction of apoptosis in human FTC-133 cells assessed as caspase-3 positive cells at 5 uM after 24 hrs by immunohistochemical analysis; type: functional, cell-based; summary of the method: as §1
[4] = test system: 8305C; assay: Cytotoxicity against human 8305C cells after 24 hrs by MTT assay; type: functional, cell-based; summary of the method: as §2
[5] = test system: 8305C; assay: Induction of apoptosis in human 8305C cells assessed as DNA fragmentation at 5 uM after 24 hrs by TUNEL assay (reference value: 2 +/- 1%); type: functional
[6] = test system: FTC-133; assay: Induction of apoptosis in human FTC-133 cells assessed as DNA fragmentation at 5 uM after 24 hrs by TUNEL assay (reference value: 3 +/- 1%); type: functional

Which Activity [1] does the source give for `CN1O[C@@H](n2ccnn2)C[C@@H]1CO` (relative stereo) here?
Its Activity is “Active”.

And the IC50 [2]?
The IC50 was 6.53 µM.

What about the Activity [3] of the same compound?
Its Activity is “Active”.

And the IC50 [4]?
Its IC50 is 7.96 µM.

With `COc1ccc(-c2cn([C@@H]3C[C@H](CO)N(C)O3)nn2)cc1` (relative stereo) as the compound, how does the Activity [1] read?
Its Activity is “Active”.

What about the IC50 [2] of the same compound?
The IC50 was 6.48 µM.

And the Activity [3]?
Its Activity is “Active”.

What about the IC50 [4] of the same compound?
Its IC50 is 7.18 µM.

For `CN1O[C@H](n2ccnn2)C[C@@H]1CO` (relative stereo), which Activity [1] is on record?
The Activity was “Active”.

And the IC50 [2]?
Its IC50 is 6.3 µM.

What about the Activity [3] of the same compound?
Its Activity is “Active”.

What about the IC50 [4] of the same compound?
Its IC50 is 8.13 µM.

`CCCCCc1ccc(-c2cn([C@H]3C[C@H](CO)N(C)O3)nn2)cc1` (relative stereo) was tested. Which Activity [1] did it give?
Its Activity is “Active”.

What about the IC50 [2] of the same compound?
Its IC50 is 3.95 µM.

What about the Activity [3] of the same compound?
Its Activity is “Active”.

What about the IC50 [4] of the same compound?
Its IC50 is 5.96 µM.

For `Nc1ccn([C@@H]2O[C@H](CO)[C@@H](O)C2(F)F)c(=O)n1` [GEMCITABINE], which Activity [1] is on record?
Its Activity is “Active”.

What about the IC50 [2] of the same compound?
Its IC50 is 3.36 µM.

And the Activity [3]?
The Activity was “Active”.

What about the IC50 [4] of the same compound?
Its IC50 is 4.53 µM.

Which results are given for `CN1O[C@@H](n2cc(-c3ccc(F)cc3)nn2)C[C@@H]1CO`?
Activity [1]: Active; IC50 [2]: 6.07 µM; Activity [3]: Active; IC50 [4]: 6.76 µM

What does the source list for `CCCCCc1ccc(-c2cn([C@@H]3C[C@H](CO)N(C)O3)nn2)cc1` (relative stereo)?
Activity [1]: Active; IC50 [2]: 4.49 µM; Activity [3]: Active; IC50 [4]: 6.24 µM

Which Activity [1] does the source give for `CCCc1cn([C@H]2C[C@H](CO)N(C)O2)nn1` (relative stereo) here?
Its Activity is “Active”.

What about the IC50 [2] of the same compound?
The IC50 was 3.87 µM.

And the Activity [3]?
Its Activity is “Active”.

What about the IC50 [4] of the same compound?
The IC50 was 5.82 µM.

What about the Activity [5] of the same compound?
The Activity was 90%.

What about the Activity [6] of the same compound?
Its Activity is 95%.

Which Activity [1] does the source give for `CN1O[C@H](n2cc(-c3ccccc3)nn2)C[C@@H]1CO` (relative stereo) here?
The Activity was “Active”.

What about the IC50 [2] of the same compound?
The IC50 was 6.33 µM.

What about the Activity [3] of the same compound?
Its Activity is “Active”.

And the IC50 [4]?
The IC50 was 8.76 µM.

Which Activity [1] does the source give for `CN1O[C@H](n2cc(-c3ccc(F)cc3)nn2)C[C@@H]1CO` (relative stereo) here?
Its Activity is “Active”.

What about the IC50 [2] of the same compound?
Its IC50 is 5.85 µM.

What about the Activity [3] of the same compound?
Its Activity is “Active”.

What about the IC50 [4] of the same compound?
The IC50 was 6.85 µM.

With `COc1ccc(-c2cn([C@H]3C[C@H](CO)N(C)O3)nn2)cc1` (relative stereo) as the compound, how does the Activity [1] read?
The Activity was “Active”.

And the IC50 [2]?
The IC50 was 7 µM.

What about the Activity [3] of the same compound?
The Activity was “Active”.

What about the IC50 [4] of the same compound?
The IC50 was 8.01 µM.

How did the Activity [1] turn out when `CCCc1cn([C@@H]2C[C@H](CO)N(C)O2)nn1` (relative stereo) was run?
Its Activity is “Active”.

And the IC50 [2]?
The IC50 was 4.71 µM.

What about the Activity [3] of the same compound?
Its Activity is “Active”.

What about the IC50 [4] of the same compound?
Its IC50 is 6.87 µM.

For `CN1O[C@@H](n2cc(-c3ccccc3)nn2)C[C@@H]1CO` (relative stereo), which Activity [1] is on record?
The Activity was “Active”.

And the IC50 [2]?
Its IC50 is 6.03 µM.

And the Activity [3]?
Its Activity is “Active”.

What about the IC50 [4] of the same compound?
The IC50 was 7.14 µM.
